Reference: ChEMBL document CHEMBL3421619, “Nicotinic Acid Adenine Dinucleotide Phosphate Analogues Substituted on the Nicotinic Acid and Adenine Ribosides. Effects on ReceptorMediated Ca²⁺ Release” (J Med Chem, 2015)

Experiments:
[1] = Desensitization of NAADP receptor in Strongylocentrotus purpuratus egg homogenates assessed as inhibition of NAADP-induced Ca2+ release pre-treated for 7 mins before NAADP addition by Fluo-3 dye based fluorometric assay
How it was run: (§1)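 S. purpuratus egg homogenates pretreated 7 min with varying analogue concentrations, then challenged with saturating NAADP (1 μM); Ca2+ release read by fluo-3 fluorescence (ex 490/em 535 nm); IC50 for inhibition of release from concentration–response, triplicate, reported ± SEM with n; fold values relative to NAADP.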

[2] = system: Strongylocentrotus purpuratus; test: Desensitization of NAADP receptor in Strongylocentrotus purpuratus egg homogenates assessed as inhibition of NAADP-induced Ca2+ release pre-treated for 7 mins before NAADP addition by Fluo-3 dye based fluorometric assay relative to NAADP; how it was run: as §1
[3] = Displacement of [32P]NAADP from NAADP receptor in Strongylocentrotus purpuratus egg homogenates incubated for 90 mins by liquid scintillation counting method
How it was run: (§2)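 Competition binding in filter plates: S. purpuratus egg homogenate incubated 90 min simultaneously with 0.2 nM [32P]NAADP and seven concentrations of test ligand; filtered, washed, filter-bound radioactivity counted by liquid scintillation; IC50 ± SEM with n; fold values relative to NAADP.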

[4] = system: Strongylocentrotus purpuratus; test: Activation of NAADP receptor in Strongylocentrotus purpuratus egg homogenates assessed as Ca2+ release by Fluo-3 dye based fluorometric assay relative to NAADP
How it was run: (§3)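 Egg homogenate microsomes from S. purpuratus loaded with Ca2+ in presence of ATP and 3 μM fluo-3; analogue added at a range of concentrations and released Ca2+ read as fluorescence increase (excitation 490 nm, emission 535 nm) on a plate reader; pH 7.2; triplicate; EC50 from concentration–response; fold values relative to NAADP.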

[5] = Activation of NAADP receptor in Strongylocentrotus purpuratus egg homogenates assessed as Ca2+ release by Fluo-3 dye based fluorometric assay; how it was run: as §3
[6] = system: Strongylocentrotus purpuratus; test: Displacement of [32P]NAADP from NAADP receptor in Strongylocentrotus purpuratus egg homogenates incubated for 90 mins by liquid scintillation counting method relative to NAADP; how it was run: as §2
[7] = system: Strongylocentrotus purpuratus; test: Ratio of activation of NAADP receptor in Strongylocentrotus purpuratus egg homogenates by Ca2+ release assay to IC50 for NAADP receptor in Strongylocentrotus purpuratus egg homogenates by [32P]NAADP binding assay
[8] = system: Strongylocentrotus purpuratus; test: Ratio of activation of NAADP receptor in Strongylocentrotus purpuratus egg homogenates by Ca2+ release assay to IC50 for desensitization of NAADP receptor in Strongylocentrotus purpuratus egg homogenates by Ca2+ release assay
[9] = Activation of NAADP receptor in sea urchin egg homogenates assessed as Ca2+ release; format: tissue-based, Echinoidea; how it was run: as §3

Structure (SMILES) | IC50 [3] [µM] | Ratio EC50 [4] | EC50 [5] [µM] | Ratio IC50 [6] | Ratio [7] | EC50 [9] [µM] | IC50 [1] [µM] | Ratio IC50 [2] | Ratio [8]
NCCCc1cc(C(=O)O)c[n+]([C@H]2O[C@@H](COP(=O)(O)OP(=O)([O-])OC[C@H]3O[C@@H](n4cnc5c(N)ncnc54)[C@H](OP(=O)(O)O)[C@@H]3O)[C@H](O)[C@@H]2O)c1 | > 1000 | > 33300 | > 1000 | > 2e+06 | – | – | 674 | 1.43e+06 | –
[N-]=[N+]=Nc1cc(C(=O)O)c[n+]([C@H]2O[C@@H](COP(=O)(O)OP(=O)([O-])OC[C@H]3O[C@@H](n4c(Br)nc5c(N)ncnc54)[C@H](OP(=O)(O)O)[C@@H]3O)[C@H](O)[C@@H]2O)c1 | 0.372 | 52800 | 1360 | 1000 | – | – | 0.576 | 1220 | –
[N-]=[N+]=NCCCc1cc(C(=O)O)c[n+]([C@H]2O[C@@H](COP(=O)(O)OP(=O)([O-])OC[C@H]3O[C@@H](n4cnc5c(N)ncnc54)[C@H](OP(=O)(O)O)[C@@H]3O)[C@H](O)[C@@H]2O)c1 | 0.0563 | 1190 | 30.7 | 152 | – | – | 0.0456 | 97 | –
Nc1ncnc2c1ncn2[C@@H]1O[C@H](COP(=O)(O)OP(=O)(O)OC[C@@H]2O[C@H]([n+]3cccc(C(=O)[O-])c3)[C@@H](O)[C@H]2O)[C@@H](O)[C@H]1OP(=O)(O)O [NICOTINIC ACID ADENINE DINUCLEOTIDE PHOSPHATE] | 0.00037 | – | 0.0258 | – | – | 0.02 | 0.00047 | – | –
[N-]=[N+]=Nc1nc2c(N)ncnc2n1[C@@H]1O[C@H](COP(=O)([O-])OP(=O)(O)OC[C@@H]2O[C@H]([n+]3cccc(C(=O)O)c3)[C@@H](O)[C@H]2O)[C@@H](O)[C@H]1OP(=O)(O)O | 0.0007 | 1.8 | 0.0477 | 1.9 | – | – | 0.0006 | 1.3 | –
Nc1ncnc2c1nc(Br)n2[C@@H]1O[C@H](COP(=O)([O-])OP(=O)(O)OC[C@@H]2O[C@H]([n+]3cccc(C(=O)O)c3)[C@@H](O)[C@H]2O)[C@@H](O)[C@H]1OP(=O)(O)O | 0.0157 | 27.5 | 0.709 | 42.4 | – | – | 0.0153 | 32.6 | –
CC(=O)Nc1cc(C(=O)O)c[n+]([C@H]2O[C@@H](COP(=O)(O)OP(=O)([O-])OC[C@H]3O[C@@H](n4cnc5c(N)ncnc54)[C@H](OP(=O)(O)O)[C@@H]3O)[C@H](O)[C@@H]2O)c1 | 0.015 | 24.3 | 0.626 | 40.5 | – | – | 0.0215 | 45.7 | –
Nc1ncnc2c1ncn2[C@@H]1O[C@H](COP(=O)([O-])OP(=O)(O)OC[C@@H]2O[C@H]([n+]3cc(O)cc(C(=O)O)c3)[C@@H](O)[C@H]2O)[C@@H](O)[C@H]1OP(=O)(O)O | 0.0189 | 74.9 | 1.93 | 51 | – | – | 0.0231 | 49.1 | –

The next lines start with results.

IC50 [3] [µM] | Ratio EC50 [4] | EC50 [5] [µM] | Ratio IC50 [6] | Ratio [7] | EC50 [9] [µM] | Structure (SMILES) | IC50 [1] [µM] | Ratio IC50 [2] | Ratio [8]
3.27 | 6200 | 160 | 8840 | – | – | CC(C)(C)OC(=O)NCCCc1cc(C(=O)O)c[n+]([C@H]2O[C@@H](COP(=O)(O)OP(=O)([O-])OC[C@H]3O[C@@H](n4cnc5c(N)ncnc54)[C@H](OP(=O)(O)O)[C@@H]3O)[C@H](O)[C@@H]2O)c1 | 0.942 | 2000 | –
0.049 | 172 | 4.43 | 132 | – | – | Nc1ncnc2c1ncn2[C@@H]1O[C@H](COP(=O)([O-])OP(=O)(O)OC[C@@H]2O[C@H]([n+]3cc(CCCO)cc(C(=O)O)c3)[C@@H](O)[C@H]2O)[C@@H](O)[C@H]1OP(=O)(O)O | 0.122 | 260 | –
1.8 | 1620 | 41.7 | 4880 | – | – | CC(=O)NCCCc1cc(C(=O)O)c[n+]([C@H]2O[C@@H](COP(=O)(O)OP(=O)([O-])OC[C@H]3O[C@@H](n4cnc5c(N)ncnc54)[C@H](OP(=O)(O)O)[C@@H]3O)[C@H](O)[C@@H]2O)c1 | 1.23 | 2620 | –
0.0068 | 5.9 | 0.151 | 18.4 | 100 | – | CSc1cc(C(=O)O)c[n+]([C@H]2O[C@@H](COP(=O)(O)OP(=O)([O-])OC[C@H]3O[C@@H](n4cnc5c(N)ncnc54)[C@H](OP(=O)(O)O)[C@@H]3O)[C@H](O)[C@@H]2O)c1 | 0.0042 | 8.9 | 100
